Legend:
[1] = system: Lewis lung carcinoma cell line; assay: Cytotoxicity against mouse LLC cells harboring […] assessed as reduction in cell viability after 24 hrs by MTT assay; assay type: functional, cell-based
Procedure, shortened: (§1)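 Cells exposed to compounds; viability read at 24, 48 and 72 h. Every experiment run in triplicate.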

[2] = target: T1, 5-hydroxytryptamine receptor 1A (Homo sapiens, UniProt P08908); assay: Displacement of [3H]-Way100635 from human 5HT1A receptor expressed in stable CHO cell membranes by radioligand binding assay
T1 sequence (P08908 whole entry): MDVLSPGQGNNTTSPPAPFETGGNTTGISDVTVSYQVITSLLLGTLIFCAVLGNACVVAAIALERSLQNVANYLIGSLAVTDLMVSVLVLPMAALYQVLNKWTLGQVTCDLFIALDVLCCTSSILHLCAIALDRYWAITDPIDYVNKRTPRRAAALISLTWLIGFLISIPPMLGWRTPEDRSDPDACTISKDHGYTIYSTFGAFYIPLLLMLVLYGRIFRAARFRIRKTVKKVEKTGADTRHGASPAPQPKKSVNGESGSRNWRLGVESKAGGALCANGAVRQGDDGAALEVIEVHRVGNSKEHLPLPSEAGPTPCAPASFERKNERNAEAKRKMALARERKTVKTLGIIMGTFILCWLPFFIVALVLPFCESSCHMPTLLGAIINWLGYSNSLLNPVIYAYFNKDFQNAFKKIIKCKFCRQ

Mus musculus [3] = assay: Toxicity in C57BL/6J mouse assessed as increase in glutamate dehydrogenase level at 5 mg/kg, ip treated daily for 7 consecutive days measured after 24 hrs post last dose […]; assay type: organism-based; conditions: in vivo
Procedure, shortened: (§2)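 Female C57BL6 mice given 5 mg/kg i.p. daily for 7 days; blood taken at sacrifice 24 h after last dose for clinical chemistry panel: electrolytes, minerals, total protein, albumin, globulin, A/G ratio, BUN, ALT, AST, GLDH, cholestasis markers, ALP, bilirubin, amylase, creatine kinase.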

NIH3T3 [4] = assay: Cytotoxicity against mouse NIH/3T3 cells assessed as reduction in cell viability after 72 hrs by MTT assay; assay type: cell-based; conditions: NIH3T3, 72 h; procedure, shortened: as §1
[5] = target: T2, 5-hydroxytryptamine receptor 2A (Homo sapiens, UniProt P28223); assay: Displacement of [3H]Ketanserin from 5-HT2A receptor (unknown origin) by radioligand binding assay
T2 sequence (P28223 whole entry): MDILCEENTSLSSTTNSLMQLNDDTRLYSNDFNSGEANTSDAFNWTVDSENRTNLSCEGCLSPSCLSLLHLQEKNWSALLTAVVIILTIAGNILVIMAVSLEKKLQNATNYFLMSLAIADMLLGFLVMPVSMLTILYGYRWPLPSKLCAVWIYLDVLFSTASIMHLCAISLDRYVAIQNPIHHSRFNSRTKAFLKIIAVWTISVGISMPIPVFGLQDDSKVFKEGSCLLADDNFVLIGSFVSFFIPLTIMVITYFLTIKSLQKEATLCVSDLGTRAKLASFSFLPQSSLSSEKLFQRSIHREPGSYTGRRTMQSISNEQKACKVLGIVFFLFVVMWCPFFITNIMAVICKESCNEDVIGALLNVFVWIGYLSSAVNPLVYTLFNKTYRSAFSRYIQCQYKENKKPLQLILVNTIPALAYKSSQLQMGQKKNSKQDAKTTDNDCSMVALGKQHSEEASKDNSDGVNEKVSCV

D(1A) dopamine receptor [6] = target: T3, D(1A) dopamine receptor (Homo sapiens, UniProt P21728); assay: Displacement of [3H]SCH23390 from human dopamine D1 receptor expressed in HEK293T cells by radioligand binding assay relative to control; assay type: cell-based; set-up: concentration or dose not given beside the values; conditions: concentration not given here
T3 sequence (P21728 whole entry): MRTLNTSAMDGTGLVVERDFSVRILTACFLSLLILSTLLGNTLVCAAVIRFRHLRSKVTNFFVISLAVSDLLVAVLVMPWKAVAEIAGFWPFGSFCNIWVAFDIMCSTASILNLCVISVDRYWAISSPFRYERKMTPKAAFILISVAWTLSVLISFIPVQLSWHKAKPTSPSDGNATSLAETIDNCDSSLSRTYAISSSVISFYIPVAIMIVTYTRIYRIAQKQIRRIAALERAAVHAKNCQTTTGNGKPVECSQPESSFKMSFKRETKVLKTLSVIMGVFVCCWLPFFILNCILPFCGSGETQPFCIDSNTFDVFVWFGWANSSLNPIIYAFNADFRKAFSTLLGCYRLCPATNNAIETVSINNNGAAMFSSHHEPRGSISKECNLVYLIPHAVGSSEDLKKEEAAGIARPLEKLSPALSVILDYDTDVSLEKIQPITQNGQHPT

[7] = system: Lewis lung carcinoma cell line; assay: Cytotoxicity against mouse LLC cells harboring […] assessed as reduction in cell viability after 48 hrs by MTT assay; assay type: functional, cell-based; procedure, shortened: as §1
[8] = target: 5-hydroxytryptamine receptor 1D (Homo sapiens, UniProt P28221); assay: Displacement of [3H]5-CT from human 5-HT1D receptor expressed in HEK293T cells by radioligand binding assay; assay type: cell-based
5-hydroxytryptamine receptor 1D, sequence (P28221 whole entry): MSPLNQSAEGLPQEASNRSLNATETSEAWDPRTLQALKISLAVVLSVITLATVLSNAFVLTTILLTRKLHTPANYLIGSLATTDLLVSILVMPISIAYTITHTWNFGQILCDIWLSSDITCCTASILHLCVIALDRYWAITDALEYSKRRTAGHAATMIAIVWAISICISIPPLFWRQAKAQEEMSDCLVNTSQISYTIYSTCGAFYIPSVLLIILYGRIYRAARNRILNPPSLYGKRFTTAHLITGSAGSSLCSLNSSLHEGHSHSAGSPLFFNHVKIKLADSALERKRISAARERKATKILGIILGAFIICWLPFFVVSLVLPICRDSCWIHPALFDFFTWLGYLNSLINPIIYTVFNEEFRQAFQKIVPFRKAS

NIH3T3 [9] = assay: Cytotoxicity against mouse NIH/3T3 cells assessed as reduction in cell viability after 48 hrs by MTT assay; assay type: cell-based; conditions: NIH3T3, 48 h; procedure, shortened: as §1
[10] = target: Delta-type opioid receptor (Homo sapiens, UniProt P41143); assay: Displacement of [3H]DADLE from human DOR expressed in HEK cells by radioligand binding assay relative to control; assay type: cell-based; set-up: concentration or dose not given beside the values; conditions: concentration not given here
Delta-type opioid receptor, sequence (P41143 whole entry): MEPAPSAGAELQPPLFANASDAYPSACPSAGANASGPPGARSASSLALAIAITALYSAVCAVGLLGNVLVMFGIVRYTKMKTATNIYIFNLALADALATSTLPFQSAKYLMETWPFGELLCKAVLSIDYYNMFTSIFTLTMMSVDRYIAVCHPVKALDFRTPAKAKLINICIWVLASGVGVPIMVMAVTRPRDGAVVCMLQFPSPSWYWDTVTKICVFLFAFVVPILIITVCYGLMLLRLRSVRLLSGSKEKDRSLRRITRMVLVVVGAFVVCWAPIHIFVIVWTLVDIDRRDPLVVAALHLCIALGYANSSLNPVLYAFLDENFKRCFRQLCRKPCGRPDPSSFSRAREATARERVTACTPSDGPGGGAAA

[11] = Drug distribution in C57BL/6J mouse lung at 5 mg/kg, ip treated daily for 7 consecutive days measured after 24 hrs post last dose by LC/MS/MS analysis; assay type: ADME, organism-based; conditions: in vivo
Procedure, shortened: (§3)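 Female C57BL6 mice dosed 5 mg/kg i.p. once daily for seven consecutive days; sacrificed 24 h after last injection, organs stored at −80 °C. Plasma, brain, lungs and adipose tissue analysed by LC-MS/MS for drug concentration (nM); n = 5.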

[12] = target: T4, 5-hydroxytryptamine receptor 5A (Homo sapiens, UniProt P47898); assay: Displacement of [3H]LSD from human 5-HT5A receptor expressed in Flp-In CHO cells by radioligand binding assay relative to control; assay type: cell-based; set-up: concentration or dose not given beside the values; conditions: concentration not given here
T4 sequence (P47898 whole entry): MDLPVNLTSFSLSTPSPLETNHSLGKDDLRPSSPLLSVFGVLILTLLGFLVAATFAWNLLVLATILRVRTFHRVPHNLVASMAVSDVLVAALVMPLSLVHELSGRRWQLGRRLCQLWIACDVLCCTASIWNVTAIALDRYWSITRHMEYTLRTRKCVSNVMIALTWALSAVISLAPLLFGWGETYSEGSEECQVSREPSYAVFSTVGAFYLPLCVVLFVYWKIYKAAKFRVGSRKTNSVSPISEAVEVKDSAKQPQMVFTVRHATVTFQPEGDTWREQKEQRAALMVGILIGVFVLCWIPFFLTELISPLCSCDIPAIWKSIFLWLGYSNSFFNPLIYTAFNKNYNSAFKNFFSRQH

[13] = target: T5, Sodium-dependent dopamine transporter (Homo sapiens, UniProt Q01959); assay: Displacement of [3H]WIN35428 from human DAT expressed in HEK cells by radioligand binding assay; assay type: cell-based
T5 sequence (Q01959 whole entry): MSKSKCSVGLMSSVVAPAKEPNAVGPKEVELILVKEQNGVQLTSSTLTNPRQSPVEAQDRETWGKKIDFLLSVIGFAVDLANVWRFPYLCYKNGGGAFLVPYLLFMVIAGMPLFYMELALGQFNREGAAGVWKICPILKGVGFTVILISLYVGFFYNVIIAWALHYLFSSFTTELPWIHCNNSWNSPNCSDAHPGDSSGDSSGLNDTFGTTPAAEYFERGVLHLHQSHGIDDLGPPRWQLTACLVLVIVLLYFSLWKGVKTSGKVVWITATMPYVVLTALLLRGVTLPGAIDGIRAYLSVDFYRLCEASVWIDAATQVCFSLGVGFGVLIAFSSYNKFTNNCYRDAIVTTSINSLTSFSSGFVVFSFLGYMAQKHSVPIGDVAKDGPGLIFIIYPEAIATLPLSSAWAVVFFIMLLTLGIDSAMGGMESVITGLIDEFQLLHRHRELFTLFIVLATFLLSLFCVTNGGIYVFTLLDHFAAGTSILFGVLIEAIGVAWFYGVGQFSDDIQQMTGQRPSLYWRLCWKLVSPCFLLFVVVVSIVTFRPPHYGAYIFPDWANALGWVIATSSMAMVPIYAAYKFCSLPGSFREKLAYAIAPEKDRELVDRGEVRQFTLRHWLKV

[14] = target: T6, 5-hydroxytryptamine receptor 1A (Homo sapiens) (UniProt P08908); assay: Displacement of [3H]-Way100635 from human 5HT1A receptor expressed in stable CHO cell membranes by radioligand binding assay relative to control; set-up: concentration or dose not given beside the values; conditions: concentration not given here
T6 sequence (whole entry): T1 sequence (P08908 whole entry)

[15] = target: T2, 5-hydroxytryptamine receptor 2A; assay: Displacement of [3H]Ketanserin from 5-HT2A receptor (unknown origin) by radioligand binding assay relative to control; set-up: concentration or dose not given beside the values; conditions: concentration not given here
[16] = target: T5, Sodium-dependent dopamine transporter; assay: Displacement of [3H]WIN35428 from human DAT expressed in HEK cells by radioligand binding assay relative to control; assay type: cell-based
[17] = Drug distribution in C57BL/6J mouse adipose tissue at 5 mg/kg, ip treated daily for 7 consecutive days measured after 24 hrs post last dose by LC/MS/MS analysis; assay type: ADME, organism-based; conditions: in vivo; procedure, shortened: as §3
D(1A) dopamine receptor [18] = target: T3, D(1A) dopamine receptor; assay: Displacement of [3H]SCH23390 from human dopamine D1 receptor expressed in HEK293T cells by radioligand binding assay; assay type: cell-based
MDA-MB-231 = assay: Cytotoxicity against human MDA-MB-231 cells assessed as reduction in cell viability after 72 hrs by MTT assay; assay type: functional, cell-based; conditions: MDA-MB-231, 72 h; procedure, shortened: as §1
Histamine H1 receptor [19] = target: T7, Histamine H1 receptor (Homo sapiens, UniProt P35367); assay: Displacement of [3H]Pyrilamine from human H1 receptor expressed in HEK cells by radioligand binding assay relative to control; assay type: cell-based; set-up: concentration or dose not given beside the values; conditions: concentration not given here
T7 sequence (P35367 whole entry): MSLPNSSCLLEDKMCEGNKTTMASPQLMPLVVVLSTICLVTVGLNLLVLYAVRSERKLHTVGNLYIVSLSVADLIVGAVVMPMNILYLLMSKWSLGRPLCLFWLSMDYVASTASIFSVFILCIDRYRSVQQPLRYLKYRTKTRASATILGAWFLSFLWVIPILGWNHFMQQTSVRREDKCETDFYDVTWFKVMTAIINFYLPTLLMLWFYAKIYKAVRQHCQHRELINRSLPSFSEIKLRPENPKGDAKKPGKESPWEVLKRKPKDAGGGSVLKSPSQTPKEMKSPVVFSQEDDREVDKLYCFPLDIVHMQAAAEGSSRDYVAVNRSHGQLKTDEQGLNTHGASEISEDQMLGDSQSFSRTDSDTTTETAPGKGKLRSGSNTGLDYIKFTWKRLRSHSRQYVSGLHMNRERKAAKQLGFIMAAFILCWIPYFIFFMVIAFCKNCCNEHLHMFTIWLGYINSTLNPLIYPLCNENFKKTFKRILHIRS

Mus musculus [20] = assay: Toxicity in C57BL/6J mouse assessed as reduction in alkaline phosphatase level at 5 mg/kg, ip treated daily for 7 consecutive days measured after 24 hrs post last dose […]; assay type: organism-based; conditions: in vivo; procedure, shortened: as §2
Mus musculus [21] = assay: Toxicity in C57BL/6J mouse assessed as decrease in blood urea nitrogen level at 5 mg/kg, ip treated daily for 7 consecutive days measured after 24 hrs post last dose […]; conditions: in vivo
[22] = target: Kappa-type opioid receptor (Homo sapiens, UniProt P41145); assay: Displacement of [3H]U69593 from KOR (unknown origin) expressed in HEK cells by radioligand binding assay; assay type: cell-based
Kappa-type opioid receptor, sequence (P41145 whole entry): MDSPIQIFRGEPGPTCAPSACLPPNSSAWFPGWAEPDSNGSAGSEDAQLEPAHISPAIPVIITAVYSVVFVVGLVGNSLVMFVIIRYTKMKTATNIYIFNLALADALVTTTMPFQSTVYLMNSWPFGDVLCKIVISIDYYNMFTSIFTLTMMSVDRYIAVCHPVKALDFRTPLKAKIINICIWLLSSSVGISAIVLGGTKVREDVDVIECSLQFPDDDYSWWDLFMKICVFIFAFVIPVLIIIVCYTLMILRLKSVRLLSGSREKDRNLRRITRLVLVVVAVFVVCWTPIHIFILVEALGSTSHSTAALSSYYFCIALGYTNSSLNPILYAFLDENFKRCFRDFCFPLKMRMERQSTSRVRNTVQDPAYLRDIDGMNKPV

Histamine H2 receptor = Histamine H2 receptor (Homo sapiens, UniProt P25021); assay: Displacement of [3H]Cimetidine from human H2 receptor expressed in HEK cells by radioligand binding assay; assay type: cell-based
Histamine H2 receptor, sequence (P25021 whole entry): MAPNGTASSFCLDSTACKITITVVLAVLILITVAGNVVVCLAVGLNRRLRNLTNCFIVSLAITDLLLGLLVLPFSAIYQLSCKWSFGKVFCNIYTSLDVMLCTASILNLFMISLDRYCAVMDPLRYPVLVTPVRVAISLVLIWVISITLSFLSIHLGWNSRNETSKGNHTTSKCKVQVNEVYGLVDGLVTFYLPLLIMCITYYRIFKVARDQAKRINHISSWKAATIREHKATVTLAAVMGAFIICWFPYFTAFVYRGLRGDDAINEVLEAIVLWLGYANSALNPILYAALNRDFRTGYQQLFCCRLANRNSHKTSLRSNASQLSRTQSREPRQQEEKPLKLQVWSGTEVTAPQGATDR

Histamine H1 receptor [23] = target: T7, Histamine H1 receptor; assay: Displacement of [3H]Pyrilamine from human H1 receptor expressed in HEK cells by radioligand binding assay; assay type: cell-based
[24] = target: T4, 5-hydroxytryptamine receptor 5A; assay: Displacement of [3H]LSD from human 5-HT5A receptor expressed in Flp-In CHO cells by radioligand binding assay; assay type: cell-based
[25] = target: 5-hydroxytryptamine receptor 6 (Homo sapiens, UniProt P50406); assay: Displacement of [3H]LSD from human 5-HT6 receptor expressed in HEK cells by radioligand binding assay; assay type: cell-based
5-hydroxytryptamine receptor 6, sequence (P50406 whole entry): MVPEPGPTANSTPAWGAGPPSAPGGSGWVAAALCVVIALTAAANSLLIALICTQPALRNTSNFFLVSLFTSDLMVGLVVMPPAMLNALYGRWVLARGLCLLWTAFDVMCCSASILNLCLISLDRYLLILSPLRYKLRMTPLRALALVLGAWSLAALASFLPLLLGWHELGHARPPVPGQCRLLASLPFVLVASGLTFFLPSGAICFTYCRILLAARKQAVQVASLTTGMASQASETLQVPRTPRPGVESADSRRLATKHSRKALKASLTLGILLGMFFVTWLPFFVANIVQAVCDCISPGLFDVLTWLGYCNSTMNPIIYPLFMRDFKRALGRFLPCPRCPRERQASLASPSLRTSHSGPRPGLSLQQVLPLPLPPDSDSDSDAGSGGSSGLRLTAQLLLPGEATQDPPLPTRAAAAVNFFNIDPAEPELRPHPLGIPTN

[26] = target: Sodium-dependent serotonin transporter (Homo sapiens, UniProt P31645); assay: Displacement of [3H]Citalopram from human SERT expressed in HEK cells by radioligand binding assay; assay type: cell-based
Sodium-dependent serotonin transporter, sequence (P31645 whole entry): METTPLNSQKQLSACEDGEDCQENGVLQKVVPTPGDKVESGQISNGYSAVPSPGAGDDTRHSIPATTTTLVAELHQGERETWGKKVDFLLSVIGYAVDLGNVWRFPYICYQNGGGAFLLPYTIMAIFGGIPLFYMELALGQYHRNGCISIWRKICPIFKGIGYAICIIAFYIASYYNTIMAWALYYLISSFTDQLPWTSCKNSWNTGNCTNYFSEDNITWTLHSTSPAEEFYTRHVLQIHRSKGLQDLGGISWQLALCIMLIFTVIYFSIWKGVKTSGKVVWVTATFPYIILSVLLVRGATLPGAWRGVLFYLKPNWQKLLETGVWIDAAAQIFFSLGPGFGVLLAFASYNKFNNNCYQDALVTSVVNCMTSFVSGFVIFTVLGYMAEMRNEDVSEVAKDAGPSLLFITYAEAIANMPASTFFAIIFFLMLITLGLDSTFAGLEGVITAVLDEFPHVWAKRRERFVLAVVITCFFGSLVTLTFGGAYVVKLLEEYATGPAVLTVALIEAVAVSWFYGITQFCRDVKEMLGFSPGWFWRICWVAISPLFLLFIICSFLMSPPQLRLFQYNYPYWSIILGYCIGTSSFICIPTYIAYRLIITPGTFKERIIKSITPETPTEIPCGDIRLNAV

Mus musculus [27] = assay: Toxicity in C57BL/6J mouse assessed as effect on lung weight at 5 mg/kg, ip treated daily for 7 consecutive days measured after 24 hrs post last dose; assay type: organism-based; conditions: in vivo
Procedure, shortened: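 Female C57BL6 mice treated 5 mg/kg i.p. once daily for seven days; killed 24 h after final injection and organs collected and weighed.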

Row | SMILES | IC50 [1] | Ki [2] | IC50 (NIH3T3 [4]) | Ki [5] | inhibition (D(1A) dopamine receptor [6]) | IC50 [7] | Ki ([8]; read-out: Ki) | IC50 (NIH3T3 [9]) | inhibition [10] | inhibition [12] | Ki [13] | inhibition [14] | inhibition [15] | inhibition (INH) [16] | Ki (D(1A) dopamine receptor [18]) | IC50 (MDA-MB-231) | inhibition (Histamine H1 receptor [19]) | Ki [22] | Ki (Histamine H2 receptor; read-out: Ki) | Ki [25] | other results
1 | OC1(c2ccc(Cl)c(C(F)(F)F)c2)CCN(CCCC(c2ccc(F)cc2)c2ccc(F)cc2)CC1 [PENFLURIDOL] | 6 µM | 0.356 µM | 6.01 µM | 0.361 µM | 96.5% | 4.2 µM | 3.56 µM | 6.09 µM | 89.1% | 95% | 1.71 µM | 100% | 95.2% | 89.1% | 0.147 µM | 5.1 µM | 84% |  |  |  | Activity (Mus musculus [3]): Toxic; Drug uptake [11]: Active; Drug uptake [17]: Active; Activity (Mus musculus [20]): Toxic; Activity (Mus musculus [21]): Toxic
2 | OC1(c2ccc(Cl)c(C(F)(F)F)c2)CCN(CCCC=C(c2ccc(F)cc2)c2ccc(F)cc2)CC1 | 15.6 µM | 1.36 µM | 7.1 µM | 1.1 µM |  | 12 µM |  | 14.8 µM | 74.1% | 21.4% |  | 71.2% | 91.5% |  |  | 9.6 µM | 64.6% | 1.02 µM | 0.526 µM |  | Ki [8]: Not Active; Ki (Histamine H1 receptor [23]; read-out: Ki): 0.718 µM
3 | COc1ccc(N(CCCCN2CCC(O)(c3ccc(Cl)c(C(F)(F)F)c3)CC2)c2ccc(OC)cc2)cc1 | 6.3 µM | 10 µM | 11.2 µM | 0.9 µM | 56.6% | 4 µM | 10 µM | 11 µM | 77.6% | 50% | 0.622 µM | 57.3% | 94.1% | 91.3% | 10 µM | 5.4 to 7.1 µM | 71.9% | 10 µM |  | 1.4 µM | Activity (Mus musculus [3]): Non-Toxic; Ki ([24]; read-out: Ki): 4.97 µM; Drug uptake [11]: Active; Ki [26]: 1.31 µM; Ki (Histamine H2 receptor): Not Active; Ki (Histamine H1 receptor [23]; read-out: Ki): 7.03 µM; Drug uptake [17]: Active; Activity (Mus musculus [27]): Non-Toxic; Activity (Mus musculus [20]): Non-Toxic; Activity (Mus musculus [21]): Non-Toxic
4 | OC1(c2ccc(Cl)c(C(F)(F)F)c2)CCN(CCCN(c2ccc(F)cc2)c2ccc(F)cc2)CC1 | 7 µM | 1.26 µM | 4 µM | 0.164 µM | 96.8% | 5.7 µM | 0.752 µM | 5.6 µM | 65.9% | 67.7% | 1.19 µM | 94.2% | 94.6% | 83.4% | 0.3 µM | 3.5 µM | 88.5% | 0.667 µM | 0.252 µM | 1.68 µM | Ki [26]: 0.903 µM; Ki (Histamine H1 receptor [23]; read-out: Ki): 0.814 µM
5 | OC1(c2ccc(Cl)c(C(F)(F)F)c2)CCN(CCCCC(c2ccc(F)cc2)c2ccc(F)cc2)CC1 | 5.6 µM | 1.39 µM | 4.1 µM | 1 µM | 92.6% | 4.1 µM | 0.844 µM | 5.3 µM | 84.5% | 75.8% | 0.529 µM | 85% | 96.3% | 91.6% | 0.798 µM | 4.8 µM |  | 2.67 µM | 0.546 µM | 1.67 µM | Activity (Mus musculus [3]): Non-Toxic; Ki ([24]; read-out: Ki): 0.894 µM; Drug uptake [11]: Active; Ki [26]: 0.428 µM; Drug uptake [17]: Active; Activity (Mus musculus [27]): Non-Toxic; Activity (Mus musculus [20]): Non-Toxic; Activity (Mus musculus [21]): Non-Toxic
6 | OC1(c2ccc(Cl)c(C(F)(F)F)c2)CCN(CCCCN(c2ccc(F)cc2)c2ccc(F)cc2)CC1 | 10.8 µM | 1.09 µM | 6.4 µM | 6.06 µM | 77.9% | 10.6 µM | 1.07 µM | 11.6 µM | 68.9% | 50% | 10 µM | 82.2% | 92.6% | 86.6% | 10 µM | 9.2 µM |  | 10 µM |  | 1.67 µM | Ki ([24]; read-out: Ki): 4.15 µM; Ki [26]: 10 µM; Ki (Histamine H2 receptor): Not Active; Ki (Histamine H1 receptor [23]): Not Active
7 | OC1(c2ccc(Cl)c(C(F)(F)F)c2)CCN(CCCC(c2ccccc2)c2ccccc2)CC1 | 11.4 µM | 0.481 µM | 9.8 µM | 1 µM | 97.2% | 6.6 µM | 0.628 µM | 12 µM | 82.7% |  | 0.121 µM | 97.2% | 94.3% | 87.5% | 0.135 µM | 8.4 µM |  | 1.33 µM | 0.278 µM | 1.69 µM | Ki ([24]; cho): Not Active; Ki [26]: 1.18 µM
8 | OC1(c2ccc(Cl)c(C(F)(F)F)c2)CCN(CCCCCc2ccc(F)cc2)CC1 | 26.9 µM | 0.901 µM | 9.8 µM | 0.889 µM |  | 11.9 µM | 4.43 µM | 11.8 µM |  | 16.4% |  | 77.2% | 68.5% |  |  | 9.8 µM | 69.2% | 1.7 µM | 0.401 µM |  | Ki (Histamine H1 receptor [23]; read-out: Ki): 0.718 µM

Reference: ChEMBL document CHEMBL4257579, “Analogs of penfluridol as chemotherapeutic agents with reduced central nervous system activity” (Bioorg Med Chem Lett, 2018)
